The values that follow come from paper PMC5766692 (Journal of Ginseng Research, 2017).

The nature of series [1]: Stability of the analytes in rat plasma under different conditions. It is filed as in vitro ADME. Conditions: for Freeze–thaw stability, accuracy (mean ± SD): three freeze (−80°C)-thaw (room temperature) cycles; for Long-term stability, accuracy (mean ± SD): −80°C for 1 mo. A digest of the protocol:
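Rat plasma QC samples (low, medium, high) run in five replicates by UPLC-MS/MS with digoxin IS. Long-term: stored at −80°C for 1 mo. Freeze–thaw: three cycles of −80°C freezing and room-temperature thawing. Post-preparative: extracted QC samples held in the autosampler at 15°C for 24 h. Precision […] taken as relative standard deviation of QC concentrations.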

Series [2] is classed as in vivo, Sprague Dawley rats. The conditions noted are these: rat plasma, oral WG, RG, FG extracts and free ginsenosides; for Time of first peak of the plasma concentration-time curve / Time of second peak of the plasma concentration-time curve: bimodal curve. A digest of the protocol:
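Male Sprague Dawley rats (240–260 g), fasted 12 h with water allowed, 5 per group. Dosed orally with 70% ethanol ginseng decoctions or a water mixture of pure ginsenosides (25, 86, 45, 42 mg/kg). Retro-orbital blood taken 0.083–36 h; plasma acetonitrile-precipitated with digoxin IS, dried, redissolved in methanol. Analysed by C18 UPLC-MS/MS in positive ion mode; profiles mean ± SD.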

The nature of series [3]: Stability of the analytes in rat tissue homogenates under different conditions. It is filed as in vitro ADME. The conditions noted are these: for Short-term stability, accuracy (mean ± SD) / Freeze–thaw stability, accuracy (mean ± SD) / Long-term stability, accuracy (mean ± SD): tissue; for Freeze–thaw stability, accuracy (mean ± SD): three freeze (−80°C)-thaw (room temperature) cycles; for Long-term stability, accuracy (mean ± SD): −80°C for 1 mo. In outline: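 Tissues rinsed in pH 7.4 sodium phosphate buffer, 0.5 g homogenised in 1 mL saline, then acetonitrile and digoxin IS added. Supernatant dried and redissolved in methanol for UPLC-MS/MS. QC tissue samples run in five replicates after storage at −80°C for 1 mo. Brain QC samples also put through three −80°C/room-temperature freeze–thaw cycles.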

The format of series [4] is in vivo, Sprague Dawley rats. The conditions noted are these: rats, 30 min after oral RG, WG, FG extracts and free ginsenosides; heart, liver, spleen, lungs, kidneys, brain, muscle, testes.
For series [5] the following is noted: mouse; higher than free ginsenoside Re; cited from earlier work.

Take `CC(C)=CCC[C@](C)(O[C@@H]1O[C@H](CO[C@@H]2O[C@H](CO)[C@@H](O)[C@H](O)[C@H]2O)[C@@H](O)[C@H](O)[C@H]1O)[C@H]1CC[C@]2(C)[C@@H]1[C@H](O)C[C@@H]1[C@@]3(C)CC[C@H](O[C@@H]4O[C@H](CO)[C@@H](O)[C@H](O)[C@H]4O[C@@H]4O[C@H](CO)[C@@H](O)[C@H](O)[C@H]4O)C(C)(C)[C@@H]3CC[C@]12C` [Rb1]: the “Short-term stability, accuracy (mean ± SD)” value is 91.3 ± 5.3% in series [1] (plasma, spiked 2.0 μg/mL); 91.5 ± 6.8% in series [1] (plasma, spiked 5.0 μg/mL); 94.4 ± 7.9% in series [1] (plasma, spiked 10 μg/mL); 102.4 ± 5.1% in series [3] (spiked 0.2 μg/mL); 101.1 ± 7.0% in series [3] (spiked 0.5 μg/mL); 105.0 ± 5.1% in series [3] (spiked 1.0 μg/mL). Also, the “Freeze–thaw stability, accuracy (mean ± SD)” value was 96.2 ± 8.5% in series [1] (plasma, spiked 2.0 μg/mL); 103.3 ± 6.0% in series [1] (plasma, spiked 5.0 μg/mL); 98.5 ± 8.2% in series [1] (plasma, spiked 10 μg/mL); 108.5 ± 6.0% in series [3] (spiked 0.2 μg/mL); 109.2 ± 8.1% in series [3] (spiked 0.5 μg/mL); 103.7 ± 7.0% in series [3] (spiked 1.0 μg/mL). The “Long-term stability, accuracy (mean ± SD)” value in series [1] (plasma, spiked 2.0 μg/mL) is reported as 95.6 ± 7.7%; in series [1] (plasma, spiked 5.0 μg/mL), 106.6 ± 6.8%; in series [1] (plasma, spiked 10 μg/mL), 93.9 ± 8.5%; in series [3] (spiked 0.2 μg/mL), 104.5 ± 8.6%; in series [3] (spiked 0.5 μg/mL), 108.1 ± 6.7%; in series [3] (spiked 1.0 μg/mL) it was 101.0 ± 8.7%. In series [1] (plasma, spiked 10 μg/mL, extracted samples in automatic sampler at 15°C for 24 h), the “Post-preparative stability, accuracy (mean ± SD)” value was 94.5 ± 8.0%. The “Stability in rat plasma during sample extraction and storage” value in series [1] is on record as “stable”. Besides, the “Time of the single peak of the plasma concentration-time curve” value in series [2] fell in the range of 8 to 10 h. Also, in series [3], the “Stability in the various tissue homogenates during sample extraction and storage” value is listed as “stable”. The “Tissue distribution (main tissues)” value in series [4] is reported as “mainly distributed in the heart”.
As for `CC(C)=CCC[C@](C)(O[C@@H]1O[C@H](CO)[C@@H](O)[C@H](O)[C@H]1O)[C@H]1CC[C@]2(C)[C@@H]1[C@H](O)C[C@@H]1[C@@]3(C)CC[C@H](O)C(C)(C)[C@@H]3[C@@H](O[C@@H]3O[C@H](CO)[C@@H](O)[C@H](O)[C@H]3O)C[C@]12C` [Rg1], the “Short-term stability, accuracy (mean ± SD)” value in series [1] (plasma, spiked 0.5 μg/mL) came out at 102.0 ± 6.4%; in series [1] (plasma, spiked 1.0 μg/mL), 93.2 ± 7.0%; in series [1] (plasma, spiked 2.0 μg/mL), 92.1 ± 8.6%; in series [3] (spiked 0.01 μg/mL), 92.2 ± 2.3%; in series [3] (spiked 0.05 μg/mL), 102.5 ± 3.1%; in series [3] (spiked 0.2 μg/mL) it was 92.3 ± 6.6%. Also, the “Freeze–thaw stability, accuracy (mean ± SD)” value came out at 106.1 ± 3.4% in series [1] (plasma, spiked 0.5 μg/mL); 107.0 ± 8.2% in series [1] (plasma, spiked 1.0 μg/mL); 94.3 ± 4.0% in series [1] (plasma, spiked 2.0 μg/mL); 100.2 ± 3.6% in series [3] (spiked 0.01 μg/mL); 93.5 ± 9.1% in series [3] (spiked 0.05 μg/mL); 95.3 ± 6.6% in series [3] (spiked 0.2 μg/mL). Moreover, the “Long-term stability, accuracy (mean ± SD)” value is 103.7 ± 8.0% in series [1] (plasma, spiked 0.5 μg/mL); 103.1 ± 9.4% in series [1] (plasma, spiked 1.0 μg/mL); 94.6 ± 5.6% in series [1] (plasma, spiked 2.0 μg/mL); 101.9 ± 5.3% in series [3] (spiked 0.01 μg/mL); 94.7 ± 7.4% in series [3] (spiked 0.05 μg/mL); 92.3 ± 7.5% in series [3] (spiked 0.2 μg/mL). The “Stability in rat plasma during sample extraction and storage” value in series [1] is “stable”. Also, the “Time of first peak of the plasma concentration-time curve” value in series [2] was in the range of 15 to 30 min. For the same compound, the “Time of second peak of the plasma concentration-time curve” value in series [2] lay in the range of 8 to 12 h. Further, the “Stability in the various tissue homogenates during sample extraction and storage” value in series [3] was “stable”. Further, the “Tissue distribution (main tissues)” value in series [4] was “extensively distributed in the heart, lungs, and kidneys”.
As to `CC(C)=CCC[C@](C)(O[C@@H]1O[C@H](CO)[C@@H](O)[C@H](O)[C@H]1O)[C@H]1CC[C@]2(C)[C@@H]1[C@H](O)C[C@@H]1[C@@]3(C)CC[C@H](O)C(C)(C)[C@@H]3[C@@H](O[C@@H]3O[C@H](CO)[C@@H](O)[C@H](O)[C@H]3O[C@@H]3O[C@@H](C)[C@H](O)[C@@H](O)[C@H]3O)C[C@]12C` [Re], the “Short-term stability, accuracy (mean ± SD)” value is 102.5 ± 9.0% in series [1] (plasma, spiked 0.1 μg/mL); 94.4 ± 4.4% in series [1] (plasma, spiked 0.5 μg/mL); 97.6 ± 3.5% in series [1] (plasma, spiked 1.0 μg/mL); 92.2 ± 8.7% in series [3] (spiked 0.01 μg/mL); 96.6 ± 2.8% in series [3] (spiked 0.05 μg/mL); 92.4 ± 4.8% in series [3] (spiked 0.2 μg/mL). For the same compound, the “Freeze–thaw stability, accuracy (mean ± SD)” value in series [1] (plasma, spiked 0.1 μg/mL) is 93.3 ± 6.2%; in series [1] (plasma, spiked 0.5 μg/mL), 97.5 ± 7.0%; in series [1] (plasma, spiked 1.0 μg/mL) it was 99.0 ± 7.4%; in series [3] (spiked 0.01 μg/mL), 92.7 ± 8.0%; in series [3] (spiked 0.05 μg/mL), 103.5 ± 5.5%; in series [3] (spiked 0.2 μg/mL), 100.7 ± 7.4%. Further, the “Long-term stability, accuracy (mean ± SD)” value in series [1] (plasma, spiked 0.1 μg/mL) came out at 96.6 ± 4.1%; in series [1] (plasma, spiked 0.5 μg/mL), 98.7 ± 5.0%; in series [1] (plasma, spiked 1.0 μg/mL), 92.2 ± 7.4%; in series [3] (spiked 0.01 μg/mL), 93.2 ± 5.8%; in series [3] (spiked 0.05 μg/mL), 105.5 ± 9.4%; in series [3] (spiked 0.2 μg/mL), 103.8 ± 6.5%. Besides, the “Stability in rat plasma during sample extraction and storage” value in series [1] is recorded as “stable”. Also, the “Time of first peak of the plasma concentration-time curve” value in series [2] lay within 15 to 30 min. Also, the “Time of second peak of the plasma concentration-time curve” value in series [2] lay within 8 to 12 h. Further, the “Stability in the various tissue homogenates during sample extraction and storage” value in series [3] is “stable”. The “Tissue distribution (main tissues)” value in series [4] is “mainly distributed in the heart and lungs”. Moreover, the “Absorption of ginsenoside Re from ginseng berry extract” value in series [5] is given as 0.33–0.75%.
Take `CC(C)=CCC[C@](C)(O[C@@H]1O[C@H](CO)[C@@H](O)[C@H](O)[C@H]1O)[C@H]1CC[C@]2(C)[C@@H]1[C@H](O)C[C@@H]1[C@@]3(C)CC[C@H](O[C@@H]4O[C@H](CO)[C@@H](O)[C@H](O)[C@H]4O[C@@H]4O[C@H](CO)[C@@H](O)[C@H](O)[C@H]4O)C(C)(C)[C@@H]3CC[C@]12C` [Rd]: the “Short-term stability, accuracy (mean ± SD)” value in series [1] (plasma, spiked 0.1 μg/mL) was 92.3 ± 4.3%; in series [1] (plasma, spiked 1.0 μg/mL), 94.6 ± 5.2%; in series [1] (plasma, spiked 2.0 μg/mL), 105.3 ± 6.0%; in series [3] (spiked 0.2 μg/mL), 107.2 ± 7.3%; in series [3] (spiked 0.5 μg/mL), 106.4 ± 8.5%; in series [3] (spiked 1.0 μg/mL), 93.8 ± 5.1%. The “Freeze–thaw stability, accuracy (mean ± SD)” value is 92.5 ± 7.7% in series [1] (plasma, spiked 0.1 μg/mL); 106.5 ± 6.5% in series [1] (plasma, spiked 1.0 μg/mL); 104.3 ± 8.6% in series [1] (plasma, spiked 2.0 μg/mL); 96.5 ± 8.4% in series [3] (spiked 0.2 μg/mL); 95.7 ± 9.5% in series [3] (spiked 0.5 μg/mL); 99.6 ± 3.4% in series [3] (spiked 1.0 μg/mL). Also, the “Long-term stability, accuracy (mean ± SD)” value is 93.6 ± 8.5% in series [1] (plasma, spiked 0.1 μg/mL); 102.3 ± 9.6% in series [1] (plasma, spiked 1.0 μg/mL); 102.5 ± 2.3% in series [1] (plasma, spiked 2.0 μg/mL); 95.5 ± 5.6% in series [3] (spiked 0.2 μg/mL); 92.0 ± 9.4% in series [3] (spiked 0.5 μg/mL); 94.4 ± 7.0% in series [3] (spiked 1.0 μg/mL). In addition, in series [1], the “Stability in rat plasma during sample extraction and storage” value is reported as “stable”. In series [2], the “Time of first peak of the plasma concentration-time curve” value was 15 to 30 min. The “Time of second peak of the plasma concentration-time curve” value in series [2] lay within 8 to 12 h. The “Stability in the various tissue homogenates during sample extraction and storage” value in series [3] is recorded as “stable”. For the same compound, the “Tissue distribution (main tissues)” value in series [4] is given as “mainly distributed in the kidneys”.
